Here are results for 14 compounds from PubChem BioAssay.

Each structure is given as a SMILES string. The source made the active and inactive calls.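 Rule for the calls, unless noted: active = Her2 level under about 52% in both replicate screens, with viability over 70% of control (limit read from the data); inconclusive = Her2 under the limit in one screen only, or viability under 70%; inactive = Her2 level above the set limit.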

Assay [1] can be described thus: reducers of endogenous Her2 protein level, primary screen, SKBR3 breast tumor cells, AlphaScreen, ATP viability (AID 461).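 For Her2 level: lower value means less Her2 protein in the cells.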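 For viability: percent of carrier control wells set as 100% viability.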 The settings on record: 18-24 h, measured here: SKBR3 viability, ATP luminescence, at 10 µM.
Assay [2] deals with Receptor tyrosine-protein kinase erbB-2 (Homo sapiens) (UniProt P04626). The assay is described as above. The note with it: 18-24 h, at 10 µM, stronger effect = lower value.
Receptor tyrosine-protein kinase erbB-2 (Homo sapiens), sequence (P04626 whole entry, looked up): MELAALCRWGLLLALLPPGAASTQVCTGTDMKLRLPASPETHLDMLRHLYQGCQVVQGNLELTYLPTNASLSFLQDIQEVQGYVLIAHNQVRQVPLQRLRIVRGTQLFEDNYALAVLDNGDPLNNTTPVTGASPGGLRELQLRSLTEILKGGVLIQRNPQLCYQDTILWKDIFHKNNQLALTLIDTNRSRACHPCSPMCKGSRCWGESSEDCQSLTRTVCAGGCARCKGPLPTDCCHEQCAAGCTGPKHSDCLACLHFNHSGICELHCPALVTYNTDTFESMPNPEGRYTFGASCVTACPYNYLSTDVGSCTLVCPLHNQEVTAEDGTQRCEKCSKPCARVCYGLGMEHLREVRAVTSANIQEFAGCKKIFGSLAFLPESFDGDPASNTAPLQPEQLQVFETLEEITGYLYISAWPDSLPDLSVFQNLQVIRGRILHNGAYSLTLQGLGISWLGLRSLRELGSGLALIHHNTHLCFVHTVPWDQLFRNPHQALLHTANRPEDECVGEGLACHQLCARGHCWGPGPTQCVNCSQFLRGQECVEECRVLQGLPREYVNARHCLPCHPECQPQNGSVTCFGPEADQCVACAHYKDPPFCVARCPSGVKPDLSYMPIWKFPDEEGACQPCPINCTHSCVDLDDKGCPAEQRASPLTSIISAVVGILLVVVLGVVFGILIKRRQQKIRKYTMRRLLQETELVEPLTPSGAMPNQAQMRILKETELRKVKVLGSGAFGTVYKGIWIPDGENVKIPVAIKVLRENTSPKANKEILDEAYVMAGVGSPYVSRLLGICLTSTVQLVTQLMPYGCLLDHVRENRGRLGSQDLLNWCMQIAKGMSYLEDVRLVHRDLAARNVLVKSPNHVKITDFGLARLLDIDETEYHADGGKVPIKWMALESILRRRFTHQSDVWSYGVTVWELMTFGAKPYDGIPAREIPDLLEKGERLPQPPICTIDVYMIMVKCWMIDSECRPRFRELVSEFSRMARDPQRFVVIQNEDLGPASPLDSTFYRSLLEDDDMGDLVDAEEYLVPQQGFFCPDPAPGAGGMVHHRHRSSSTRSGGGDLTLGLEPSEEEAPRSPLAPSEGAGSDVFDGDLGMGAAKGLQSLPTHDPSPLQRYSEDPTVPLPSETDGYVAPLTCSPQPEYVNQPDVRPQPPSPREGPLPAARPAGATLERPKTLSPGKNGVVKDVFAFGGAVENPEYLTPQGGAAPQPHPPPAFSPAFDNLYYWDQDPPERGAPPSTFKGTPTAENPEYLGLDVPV
Assay [3] in a line: SK-BR-3 cell growth inhibitors, pilot screen, 24 h, human (AID 572;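 active = viability at or below 10% of carrier control in both of two separate runs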;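 note: compound exposure lasted between 18 and 24 h rather than exactly 24 h; 100% = carrier-treated control wells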). The settings on record: SK-BR-3 viability, CellTiter-Glo luminescence, at 10 µM, stronger effect = lower value.
Assay [4] is described as follows: HUVEC growth inhibition – cell-based, human, primary screen (AID 575;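 active = viability at or below 30% in both replicate assays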;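 note: 100% = median of untreated cell wells with 0.1% DMSO on each plate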). The note with it: HUVEC proliferation, CellTiter-Glo luminescence, 72 h; at 10 µM; stronger effect = lower value. Summed up:
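Material: primary human umbilical vein endothelial cells / Schedule: 72 h exposure, 37 °C, 5% CO2, 30 min RT equilibration / Signal: ATP-based CellTiter-Glo luminescent read / Read-out basis: percent of median DMSO-control luminescence / Control set: 32 DMSO-only cell-control wells (high), 32 MePR drug-control wells (low) per plate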
A general note: In ATP-based viability assays light output follows the ATP content of the culture.

Assay [5] can be described thus: growth inhibitors of H69AR lung tumor, primary screen, human, duplicate replicates (AID 580;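 active = viability at or under a set limit in both replicates, limit being median viability minus 3 SD, cut at about 48% in these data, passing the limit was not always enough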;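 note: 100% = mean luminescence of untreated wells and 0% = no signal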). The settings on record: H69AR lung tumor cells viability, ATP luminescence, 72 h; at 10 µM; stronger effect = lower value.
Assay [6] in a line: reversal of MRP1-mediated doxorubicin resistance, pilot screen, H69AR cells, doxorubicin co-treatment (AID 601;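 active = viability loss from added drug above about 55%, and viability with drug at most 40%, in both replicates, limit read from the data, passing the limit was not always enough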). The settings on record: CellTiter-Glo, 72 h, at 10 µM; for differential viability (reversal): stronger effect = higher value.
The nature of assay [7]: 384-well plate pilot, post-Golgi transport modulator project, inhibition of yeast transport mutant growth (AID 636; in the data active = inhibition above about 31%). The settings on record: absorbance 615 nm, about 18 h, stronger effect = higher value.
Assay [8] is described as follows: growth suppression of yeast trafficking mutant, preliminary HTS, modulators of trafficking downstream of Golgi apparatus project, 1536-format plate, OD 615 nm (AID 637; in the data active = inhibition above about 30%). The note with it: yeast transport mutant growth, absorbance 615 nm, 18 h; stronger effect = higher value.
The mark [9] stands for this setting: H69AR cells + 2 uM doxorubicin, measured here: viability with 2 uM doxorubicin, stronger effect = lower value.
Where [10] appears, read: H69AR cells, compound alone cytotoxicity.

Broadly, the viability is a read-out of living cells in per cent, often relative to untreated cells. One may read the inhibition as the change of the read-out against control, counted positive when it falls. On to `Cc1cc(C)n(-c2ccc(C(=O)Nc3ccc4c(c3)OCCO4)cc2)n1`, for which the viability is 93% in assay [1]; 93% (inactive) in assay [3]; 62.2% (inactive) in assay [4]; 89% (inactive) in assay [5]; 95.2% in assay [6] (setting [9]); 89% in assay [6] (setting [10]). Moreover, the Her2 level in assay [2] was 77.5% (inactive). The differential viability (reversal) in assay [6] (H69AR cells + 2 uM doxorubicin) is -6.18% (inactive). Besides, the figures for the inhibition in assay [7] and in assay [8] were 1.03% (inactive) and -2% (inactive), respectively.

As to `Cc1ccc(NC(=O)C2CCCN(S(=O)(=O)c3cnc[nH]3)C2)cc1C` (stereo not given), the viability in assay [1] is 95%; in assay [3], 95% (inactive); in assay [4], 102% (inactive); in assay [5], 100% (inactive); in assay [6] (setting [9]), 94.6%; in assay [6] (setting [10]) it was 100%. The Her2 level in assay [2] was 110% (inactive). The differential viability (reversal) in assay [6] (H69AR cells + 2 uM doxorubicin) was 5.56% (inactive). For the same compound, the inhibition is -5.6% (inactive) in assay [7] and -2.3% (inactive) in assay [8].

Regarding `Cc1nnc(SCC(=O)N(C(C)C)C(C)C)nc1C`, the viability in assay [1] was 75.5%; in assay [3], 75.5% (inactive); in assay [4] it was 95% (inactive); in assay [5], 103% (inactive); in assay [6] (setting [9]), 93.2%; in assay [6] (setting [10]), 103%. The Her2 level in assay [2] is 88.5% (inactive). The differential viability (reversal) in assay [6] (H69AR cells + 2 uM doxorubicin) is 10.3% (inactive). Further, the inhibition in assay [7] was -5.6% (inactive); in assay [8] it was -1.31% (inactive).

For `CN(c1ccccc1C(N)=O)S(=O)(=O)c1ccccc1`, the viability in assay [1] is 105%; in assay [3], 105% (inactive); in assay [4], 101% (inactive); in assay [5] it was 92.7% (inactive); in assay [6] (setting [9]), 85.7%; in assay [6] (setting [10]) it was 92.7%. Also, in assay [2], the Her2 level is 86% (inactive). Moreover, the differential viability (reversal) in assay [6] (H69AR cells + 2 uM doxorubicin) was 7.05% (inactive). For the same compound, the inhibition in assay [7] is -6.53% (inactive); in assay [8] it was -0.48% (inactive).

Turning to `COc1ccccc1NC(=O)c1cc2n(n1)C(C(F)(F)F)CC(c1ccc3c(c1)OCO3)N2` (stereo not given), the viability is 85% in assay [1]; 85% (inactive) in assay [3]; 47.7% (inactive) in assay [4]; 73.3% (inactive) in assay [5]; 87.1% in assay [6] (setting [9]); 73.3% in assay [6] (setting [10]). For the same compound, in assay [2], the Her2 level was 95% (inactive). Also, the differential viability (reversal) in assay [6] (H69AR cells + 2 uM doxorubicin) was -13.8% (inactive). For the same compound, the inhibition in assay [7] was -4.03% (inactive); in assay [8], -3.33% (inactive).

In the case of `COc1cccc(OCc2nc3c4cnn(-c5ccccc5)c4ncn3n2)c1`, the viability in assay [1] is 97.5%; in assay [3] it was 97.5% (inactive); in assay [4], 80.1% (inactive); in assay [5], 67.8% (inactive); in assay [6] (setting [9]), 88.3%; in assay [6] (setting [10]) it was 67.8%. In addition, the Her2 level in assay [2] was 99.5% (inactive). The differential viability (reversal) in assay [6] (H69AR cells + 2 uM doxorubicin) is -20.5% (inactive). In addition, the results for the inhibition in assay [7] and in assay [8] were -2.24% (inactive) and 3.44% (inactive), respectively.

Regarding `CCOc1ccc(C2C(C#N)=C(N)Oc3cc(C)n(CCN(C)C)c(=O)c32)cc1OCC` (stereo not given), the viability in assay [1] is 84%; in assay [3] it was 84% (inactive); in assay [4], 90.3% (inactive); in assay [5], 101% (inactive); in assay [6] (setting [9]), 83.3%; in assay [6] (setting [10]), 101%. Besides, the Her2 level in assay [2] is 79.5% (inactive). In addition, the differential viability (reversal) in assay [6] (H69AR cells + 2 uM doxorubicin) was 17.7% (inactive). The figures for the inhibition in assay [7] and in assay [8] were -4.32% (inactive) and -1.43% (inactive), respectively.

Turning to `CC1CCN(S(=O)(=O)c2ccc3[nH]c(=O)cc(C(=O)O)c3c2)CC1`, the viability is 98% in assay [1]; 98% (inactive) in assay [3]; 106% (inactive) in assay [4]; 105% (inactive) in assay [5]; 88.3% in assay [6] (setting [9]); 105% in assay [6] (setting [10]). In addition, the Her2 level in assay [2] was 114% (inactive). The differential viability (reversal) in assay [6] (H69AR cells + 2 uM doxorubicin) was 17.1% (inactive). Also, the inhibition in assay [7] is -4.16% (inactive); in assay [8], -4.1% (inactive).

For `CC1=C(C(=O)OC2CCCCC2)C(c2cccnc2)n2ncnc2N1` (stereo not given), the viability in assay [1] was 104%; in assay [3] it was 104% (inactive); in assay [4], 105% (inactive); in assay [5] it was 81.8% (inactive); in assay [6] (setting [9]) it was 90.4%; in assay [6] (setting [10]), 81.8%. Further, the Her2 level in assay [2] is 66.5% (inactive). In assay [6] (H69AR cells + 2 uM doxorubicin), the differential viability (reversal) was -8.64% (inactive). In addition, the inhibition is -6.58% (inactive) in assay [7] and -5.83% (inactive) in assay [8].

Regarding `O=C(Nc1ccc(O)cc1)C1CCCN1S(=O)(=O)c1ccc(F)cc1` (stereo not given), the viability in assay [1] is 97.5%; in assay [3] it was 97.5% (inactive); in assay [4], 91.6% (inactive); in assay [5], 97.3% (inactive); in assay [6] (setting [9]) it was 94.7%; in assay [6] (setting [10]) it was 97.3%. Also, in assay [2], the Her2 level was 92% (inactive). Further, the differential viability (reversal) in assay [6] (H69AR cells + 2 uM doxorubicin) is 2.53% (inactive). The inhibition in assay [7] is -1.47% (inactive); in assay [8], 1.64% (inactive).

On to `CCn1c(NCc2ccc(N(C)C)cc2)nc2ccccc21`, for which the viability in assay [1] was 84.5%; in assay [3], 84.5% (inactive); in assay [4], 101% (inactive); in assay [5], 97.9% (inactive); in assay [6] (setting [9]), 86.7%; in assay [6] (setting [10]) it was 97.9%. Also, in assay [2], the Her2 level was 87.5% (inactive). For the same compound, the differential viability (reversal) in assay [6] (H69AR cells + 2 uM doxorubicin) is 11.2% (inactive). Further, the inhibition is -2.03% (inactive) in assay [7] and -1.5% (inactive) in assay [8].

Consider `C=CCOc1nc2c(c(=O)n(C)c(=O)n2C)n1C`, for which the viability in assay [1] was 96.5%; in assay [3], 96.5% (inactive); in assay [4], 90.9% (inactive); in assay [5], 94.4% (inactive); in assay [6] (setting [9]), 82%; in assay [6] (setting [10]) it was 94.4%. Moreover, the Her2 level in assay [2] was 100% (inactive). Also, the differential viability (reversal) in assay [6] (H69AR cells + 2 uM doxorubicin) was 12.4% (inactive). Moreover, the inhibition is -3.25% (inactive) in assay [7] and 1.33% (inactive) in assay [8].

For `CCN(CC)CCN1C(=O)C(O)=C(C(=O)c2ccco2)C1c1ccccn1` (stereo not given), the viability in assay [1] is 109%; in assay [3] it was 109% (inactive); in assay [4], 88.9% (inactive); in assay [5], 97.7% (inactive); in assay [6] (setting [9]), 96%; in assay [6] (setting [10]) it was 97.7%. In addition, in assay [2], the Her2 level is 93% (inactive). For the same compound, the differential viability (reversal) in assay [6] (H69AR cells + 2 uM doxorubicin) was 1.63% (inactive). Also, the values for the inhibition in assay [7] and in assay [8] were -3.82% (inactive) and 5.08% (inactive), respectively.

For `CCCCc1c(O)nc(SCC(=O)c2ccccc2)[nH]c1=O`, the viability in assay [1] is 105%; in assay [3] it was 105% (inactive); in assay [4] it was 89% (inactive); in assay [5] it was 104% (inactive); in assay [6] (setting [9]), 83%; in assay [6] (setting [10]) it was 104%. Also, in assay [2], the Her2 level was 102% (inactive). For the same compound, in assay [6] (H69AR cells + 2 uM doxorubicin), the differential viability (reversal) was 21.1% (inactive). For the same compound, the values for the inhibition in assay [7] and in assay [8] were -4.87% (inactive) and 11.8% (inactive), respectively.
